Measured values from ChEMBL document CHEMBL2062435, “Synthesis and in vitro antibacterial activity of gemifloxacin derivatives containing a substituted benzyloxime moiety” (2012).

test system: Klebsiella pneumoniae; experiment: Antimicrobial activity against extended spectrum beta-lactamases-producing Klebsiella pneumoniae 10-3 after 18-24 hrs by two-fold serial dilution method; assay type: functional
Summary of the method: (§1)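 Agar-medium twofold serial dilution against Gram-positive and Gram-negative strains; MIC taken as the lowest compound concentration giving complete inhibition of bacterial growth after incubation at 35 °C for 18-24 h.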

| SMILES | MIC [µg/mL] |
| --- | --- |
| COc1cc(CO/N=C2\CN(c3nc4c(cc3F)c(=O)c(C(=O)O)cn4C3CC3)CC2CN)ccc1OCc1ccccc1.CS(=O)(=O)O (racemic) | > 128 |

test system: Enterococcus faecalis; experiment: Antimicrobial activity against Enterococcus faecalis 10-7 after 18-24 hrs by two-fold serial dilution method; assay type: functional; summary of the method: as §1

| SMILES | MIC [µg/mL] |
| --- | --- |
| COc1cc(CO/N=C2\CN(c3nc4c(cc3F)c(=O)c(C(=O)O)cn4C3CC3)CC2CN)ccc1OCc1ccccc1.CS(=O)(=O)O (racemic) | 4 |

test system: Enterococcus faecium; experiment: Antimicrobial activity against Enterococcus faecium 10-5 after 18-24 hrs by two-fold serial dilution method; assay type: functional; summary of the method: as §1

| SMILES | MIC [µg/mL] |
| --- | --- |
| COc1cc(CO/N=C2\CN(c3nc4c(cc3F)c(=O)c(C(=O)O)cn4C3CC3)CC2CN)ccc1OCc1ccccc1.CS(=O)(=O)O (racemic) | 16 |

test system: Streptococcus pneumoniae; experiment: Antimicrobial activity against extended spectrum beta-lactamases-producing Streptococcus pneumoniae 10-1 after 18-24 hrs by two-fold serial dilution method; assay type: functional; summary of the method: as §1

| SMILES | MIC [µg/mL] |
| --- | --- |
| COc1cc(CO/N=C2\CN(c3nc4c(cc3F)c(=O)c(C(=O)O)cn4C3CC3)CC2CN)ccc1OCc1ccccc1.CS(=O)(=O)O (racemic) | 4 |

test system: Staphylococcus epidermidis; experiment: Antimicrobial activity against extended spectrum beta-lactamases-producing methicillin-sensitive Staphylococcus epidermidis 10-13 after 18-24 hrs by two-fold serial dilution method; assay type: functional; summary of the method: as §1

| SMILES | MIC [µg/mL] |
| --- | --- |
| COc1cc(CO/N=C2\CN(c3nc4c(cc3F)c(=O)c(C(=O)O)cn4C3CC3)CC2CN)ccc1OCc1ccccc1.CS(=O)(=O)O (racemic) | 2 |

test system: Escherichia coli; experiment: Antimicrobial activity against Escherichia coli 10-2 after 18-24 hrs by two-fold serial dilution method; assay type: functional; summary of the method: as §1

| SMILES | MIC [µg/mL] |
| --- | --- |
| COc1cc(CO/N=C2\CN(c3nc4c(cc3F)c(=O)c(C(=O)O)cn4C3CC3)CC2CN)ccc1OCc1ccccc1.CS(=O)(=O)O (racemic) | 16 |

test system: Klebsiella pneumoniae; experiment: Antimicrobial activity against Klebsiella pneumoniae 10-2 after 18-24 hrs by two-fold serial dilution method; assay type: functional; summary of the method: as §1

| SMILES | MIC [µg/mL] |
| --- | --- |
| COc1cc(CO/N=C2\CN(c3nc4c(cc3F)c(=O)c(C(=O)O)cn4C3CC3)CC2CN)ccc1OCc1ccccc1.CS(=O)(=O)O (racemic) | > 128 |

test system: Escherichia coli; experiment: Antimicrobial activity against Escherichia coli ATCC 25922 after 18-24 hrs by two-fold serial dilution method; assay type: functional; summary of the method: as §1

| SMILES | MIC [µg/mL] |
| --- | --- |
| COc1cc(CO/N=C2\CN(c3nc4c(cc3F)c(=O)c(C(=O)O)cn4C3CC3)CC2CN)ccc1OCc1ccccc1.CS(=O)(=O)O (racemic) | 2 |

test system: Escherichia coli; experiment: Antimicrobial activity against Escherichia coli 10-1 after 18-24 hrs by two-fold serial dilution method; assay type: functional; summary of the method: as §1

| SMILES | MIC [µg/mL] |
| --- | --- |
| COc1cc(CO/N=C2\CN(c3nc4c(cc3F)c(=O)c(C(=O)O)cn4C3CC3)CC2CN)ccc1OCc1ccccc1.CS(=O)(=O)O (racemic) | > 128 |

test system: Pseudomonas aeruginosa; experiment: Antimicrobial activity against extended spectrum beta-lactamases-producing Pseudomonas aeruginosa 10-15 after 18-24 hrs by two-fold serial dilution method; assay type: functional; summary of the method: as §1

| SMILES | MIC [µg/mL] |
| --- | --- |
| COc1cc(CO/N=C2\CN(c3nc4c(cc3F)c(=O)c(C(=O)O)cn4C3CC3)CC2CN)ccc1OCc1ccccc1.CS(=O)(=O)O (racemic) | 32 |

test system: Staphylococcus epidermidis; experiment: Antimicrobial activity against extended spectrum beta-lactamases-producing methicillin-resistant Staphylococcus epidermidis 10-10 after 18-24 hrs by two-fold serial dilution method; assay type: functional
Summary of the method: (§2)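 Agar twofold serial dilution MIC against clinical isolates. MIC was taken as the lowest concentration giving complete inhibition of bacterial growth after incubation at 35 °C for 18-24 h.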

| SMILES | MIC [µg/mL] |
| --- | --- |
| COc1cc(CO/N=C2\CN(c3nc4c(cc3F)c(=O)c(C(=O)O)cn4C3CC3)CC2CN)ccc1OCc1ccccc1.CS(=O)(=O)O (racemic) | 4 |

test system: Klebsiella pneumoniae; experiment: Antimicrobial activity against extended spectrum beta-lactamases-producing Klebsiella pneumoniae 10-2 after 18-24 hrs by two-fold serial dilution method; assay type: functional; summary of the method: as §1

| SMILES | MIC [µg/mL] |
| --- | --- |
| COc1cc(CO/N=C2\CN(c3nc4c(cc3F)c(=O)c(C(=O)O)cn4C3CC3)CC2CN)ccc1OCc1ccccc1.CS(=O)(=O)O (racemic) | > 128 |

test system: Staphylococcus aureus; experiment: Antimicrobial activity against extended spectrum beta-lactamases-producing methicillin-resistant Staphylococcus aureus 10-11 after 18-24 hrs by two-fold serial dilution method; assay type: functional; summary of the method: as §2

| SMILES | MIC [µg/mL] |
| --- | --- |
| COc1cc(CO/N=C2\CN(c3nc4c(cc3F)c(=O)c(C(=O)O)cn4C3CC3)CC2CN)ccc1OCc1ccccc1.CS(=O)(=O)O (racemic) | 4 |

test system: Staphylococcus epidermidis; experiment: Antimicrobial activity against extended spectrum beta-lactamases-producing methicillin-sensitive Staphylococcus epidermidis 10-15 after 18-24 hrs by two-fold serial dilution method; assay type: functional; summary of the method: as §1

| SMILES | MIC [µg/mL] |
| --- | --- |
| COc1cc(CO/N=C2\CN(c3nc4c(cc3F)c(=O)c(C(=O)O)cn4C3CC3)CC2CN)ccc1OCc1ccccc1.CS(=O)(=O)O (racemic) | 8 |

test system: Streptococcus pneumoniae; experiment: Antimicrobial activity against extended spectrum beta-lactamases-producing Streptococcus pneumoniae 10-4 after 18-24 hrs by two-fold serial dilution method; assay type: functional; summary of the method: as §1

| SMILES | MIC [µg/mL] |
| --- | --- |
| COc1cc(CO/N=C2\CN(c3nc4c(cc3F)c(=O)c(C(=O)O)cn4C3CC3)CC2CN)ccc1OCc1ccccc1.CS(=O)(=O)O (racemic) | 16 |

test system: Klebsiella pneumoniae; experiment: Antimicrobial activity against Klebsiella pneumoniae 10-3 after 18-24 hrs by two-fold serial dilution method; assay type: functional; summary of the method: as §1

| SMILES | MIC [µg/mL] |
| --- | --- |
| COc1cc(CO/N=C2\CN(c3nc4c(cc3F)c(=O)c(C(=O)O)cn4C3CC3)CC2CN)ccc1OCc1ccccc1.CS(=O)(=O)O (racemic) | 32 |

test system: Escherichia coli; experiment: Antimicrobial activity against Escherichia coli 10-3 after 18-24 hrs by two-fold serial dilution method; assay type: functional; summary of the method: as §1

| SMILES | MIC [µg/mL] |
| --- | --- |
| COc1cc(CO/N=C2\CN(c3nc4c(cc3F)c(=O)c(C(=O)O)cn4C3CC3)CC2CN)ccc1OCc1ccccc1.CS(=O)(=O)O (racemic) | > 128 |

test system: Pseudomonas aeruginosa; experiment: Antimicrobial activity against extended spectrum beta-lactamases-producing Pseudomonas aeruginosa 10-20 after 18-24 hrs by two-fold serial dilution method; assay type: functional; summary of the method: as §1

| SMILES | MIC [µg/mL] |
| --- | --- |
| COc1cc(CO/N=C2\CN(c3nc4c(cc3F)c(=O)c(C(=O)O)cn4C3CC3)CC2CN)ccc1OCc1ccccc1.CS(=O)(=O)O (racemic) | 0.06 |
